This is an account of results in ChEMBL document CHEMBL5154797 (Eur J Med Chem, 2022).

Data set [1] is described as follows: Binding affinity to rabies recombinant GST-His-tagged G-glycoprotein protein (20 to 459 AA residues) expressed in Escherichia coli BL21 (DE3) cells assessed as Kd treated for 60 secs followed dissociation time of 120 secs by SPR analysis. Also on record: species or system Lyssavirus rabies. The method in brief: (§1)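 Biacore SPR with PBS-P as sample and running buffer. Target protein was amine-coupled to a CM5 chip in sodium acetate pH 4.0. Compound dilution series flowed at 30 μL/min, with 60 s contact and 120 s dissociation. Reference flow cell and blank cycle responses were subtracted.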
On the technique in general: Surface plasmon resonance follows binding to a sensor surface in real time, without labels.

Another data set deals with SARS-CoV-2. The data set can be described thus: Antiviral activity against S-protein based pseudotyped SARS-CoV-2 infected in Huh7 cells measured after 24 hrs by bright-Glo luciferase assay. The class given is functional, organism-based. To be noted: Severe acute respiratory syndrome coronavirus 2, Huh-7, 24 h. The procedure, abridged: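 Serial dilutions from 200 μM were held with pseudotyped SARS-CoV-2 (1.3 × 10^4 TCID50) at 37 °C for 1 h, then mixed with Huh7 cells (2000 cells/well) and incubated 24 h. EC50 was calculated from bioluminescence intensity.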

The test system of data set [2] is Lyssavirus rabies. Nature of the data set: Antirabies activity against rabies CVS infected in golden hamster BSR cells preincubated for 1 hr followed by mixing of cells measured after 24 hrs by inverted fluorescence microscope analysis. It counts as functional, organism-based.
Another data set concerns Huh-7. The data set can be described thus: Cytotoxicity against human HuH-7 cells assessed as reduction in cell viability incubated for 24 hrs by microplate reader assay. The class given is functional.
Data set [3] can be described thus: Cytotoxicity against golden hamster BSR cells assessed as reduction in cell viability incubated for 24 hrs by microplate luminometer method. It counts as toxicity, cell-based, Mesocricetus auratus. To be noted: BSR cells. The procedure, abridged:
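BSR cells given serial dilutions from 200 μM, with medium in place of virus. After 24 h at 37 °C, viability was read by luminometer and CC50 calculated.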

A short description of data set [4]: Selectivity index, ratio of CC50 for cytotoxicity against golden hamster BSR cells to EC50 for antirabies activity against Rabies virus infected in golden hamster BSR cells. It counts as toxicity, cell-based. The note with it: read-out: Selectivity Index.
The test system of data set [5] is Lyssavirus rabies. Nature of the data set: Antirabies activity against rabies CVS infected in golden hamster BSR cells assessed as inhibition of viral growth at 25 uM treated 1 hr post infection measured after 23 hrs by measuring luciferase signal. The class given is functional, organism-based. To be noted: time 24.0 hrs.
Data set [6] is described as follows: Acute toxicity in Kunming mouse assessed as lethal dose administered orally measured after 7 days. To be noted: in vivo, 800 mg/kg, route po, time 7 day. The procedure, abridged:
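Female Kunming mice (20.0 ± 1.0 g), 6 per group, randomly assigned. Single oral dose of 0, 200, 400, 600 or 800 mg•kg−1, with ddH2O as control. Body weight, behaviour and survival monitored for 7 days.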

The nature of data set [7]: Selectivity index, ratio of CC50 for cytotoxicity against human Huh7 cells to EC50 for antiviral activity against S-protein based pseudotyped SARS-CoV-2 infected in Huh7 cells. It counts as functional.
A further data set has as its target Spike glycoprotein (Severe acute respiratory syndrome coronavirus 2, UniProt P0DTC2). Nature of the data set: Binding affinity to SARS-CoV-2 spike protein assessed as Kd by SPR analysis.
For data set [8], the target named is Spike glycoprotein (Severe acute respiratory syndrome coronavirus 2) (UniProt P0DTC2). The data set can be described thus: Binding affinity to SARS-CoV-2 spike protein at 0.16 to 5 uM by SPR analysis. To be noted: dose 0.16-5 µM, DDE = dose-dependent effect. The procedure, abridged:
as §1

Activity calls are given as the source filed them. No cut-off for these calls is given here.

A word on the Kd: it is the constant that tells how readily two partners part at equilibrium. The EC50 is the concentration that produces a half-maximal response. Low values mean an effect from little substance, high ones a need for much substance. The term CC50 denotes the concentration at which the toxic effect on the cells reaches its halfway point. Take `CC(C)/N=c1\cc2n(-c3ccc(Cl)cc3)c3ccccc3nc-2cc1Nc1ccc(Cl)cc1` [CLOFAZIMINE]: the Kd in data set [1] came to 0.28 µM. For the same compound, the values for the EC50 in the data set on SARS-CoV-2 and in the data set on Lyssavirus rabies [2] were 10 µM and 2.28 µM, respectively. The CC50 in the data set on Huh-7 was 44.7 µM. Also, in data set [3], the 50% cytotoxic concentration (CC50) at 24 h turned out to be 323 µM.

Broadly, the LD50 is the dose at which mortality reaches 50%. As to `COc1ccc(-n2c3c/c(=N\C(C)C)c(Nc4ccc(F)cc4)cc-3nc3ccccc32)cn1`, the selectivity ratio in [4] was 229. In addition, the result with Lyssavirus rabies [5] was Active. The LD50 at 168 h in data set [6] is 800 mg/kg. Further, the EC50 in the data set with SARS-CoV-2 is under 10 µM; with Lyssavirus rabies [2], 1.41 µM. Also, the “Selectivity Index” value in data set [7] was over 8.9. Further, the CC50 with Huh-7 is 88.9 µM. In addition, the CC50 at 24 h in [3] was determined as 323 µM.

With `COc1ccc(-n2c3c/c(=N\C(C)C)c(Nc4cccc(F)c4)cc-3nc3ccccc32)cn1`, the Kd in data set [1] is 0.73 µM; at Spike glycoprotein, 2.52 µM. Also, the selectivity ratio in [4] amounted to 223. For the same compound, the result with Lyssavirus rabies [5] was Active. Moreover, in [6], the LD50 at 168 h was 800 mg/kg. Moreover, the EC50 turned out to be 14.6 µM with SARS-CoV-2 and 1.45 µM in the data set with Lyssavirus rabies [2]. Also, the Activity entry in [8] is “Dde”. The “Selectivity Index” value in data set [7] was 6.1. In addition, the CC50 in the data set on Huh-7 is 88.9 µM.
